{"source": "ChEMBL document CHEMBL4325893", "about": "“Synthesis and antibacterial profiles of targeted triclosan derivatives” (2019)", "key": {"Klebsiella pneumoniae [1]": {"test_system": "Klebsiella pneumoniae", "assay": "Antibacterial activity against Klebsiella pneumoniae ATCC 13883 after 18 hrs", "type": "functional", "conditions": "ATCC 13883, 18 h", "method_in_brief": "(§1)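 Broth microdilution in Nutrient Broth No. 2; stocks in ethanol diluted to 0.01–128 µg/ml (triclosan) or 0.25–256 µg/ml (glycosides). Overnight 37 °C NB2 cultures diluted 1 in 10^4 in saline and added to the dilutions. Incubation at 37 °C with agitation, OD read every 15 min; MIC is the lowest concentration preventing any OD rise after 18 h.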"}, "[2]": {"assay": "Antibacterial activity against Salmonella enterica subspecies enterica serotype Infantis OCC 2133 after 18 hrs", "type": "functional, Salmonella enterica subsp. enterica serovar Infantis", "conditions": "OCC 2133, 18 h", "method_in_brief": "as §1"}, "Staphylococcus aureus [3]": {"test_system": "Staphylococcus aureus", "assay": "Antibacterial activity against Staphylococcus aureus ATCC 25923 after 18 hrs", "type": "functional", "conditions": "ATCC 25923, 18 h", "method_in_brief": "as §1"}, "Salmonella enteritidis": {"test_system": "Salmonella enteritidis", "assay": "Antibacterial activity against Salmonella enterica subspecies enterica serotype Enteritidis 13076 after 18 hrs", "type": "functional, Salmonella enterica subsp. enterica serovar Enteritidis", "conditions": "Salmonella enterica, 13076, 18 h", "method_in_brief": "as §1"}, "Enterococcus faecium": {"test_system": "Enterococcus faecium", "assay": "Antibacterial activity against Enterococcus faecium ATCC 19434 after 18 hrs", "type": "functional", "conditions": "ATCC 19434, 18 h", "method_in_brief": "as §1"}, "Klebsiella pneumoniae [4]": {"test_system": "Klebsiella pneumoniae", "assay": "Antibacterial activity against Klebsiella pneumoniae ATCC 10031 after 18 hrs", "type": "functional", "conditions": "ATCC 10031, 18 h", "method_in_brief": "as §1"}, "[5]": {"test_system": "Staphylococcus saprophyticus", "assay": "Antibacterial activity against Staphylococcus saprophyticus ATCC 15305 after 18 hrs", "type": "functional", "conditions": "ATCC 15305, 18 h", "method_in_brief": "(§2)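 Broth microdilution in Nutrient Broth No. 2. Ethanol stocks were diluted in broth to 0.01–128 µg/ml for triclosan and 0.25–256 µg/ml for glycosides. Overnight 37°C NB2 cultures were diluted 1 in 10^4 in saline and added to the wells. Plates were incubated at 37°C with OD read every 15 min after agitation. MIC was the lowest concentration giving no OD increase at 18 h.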"}, "[6]": {"assay": "Antibacterial activity against Enterobacter cloacae ATCC 13047 after 18 hrs", "type": "functional, Enterobacter cloacae subsp. cloacae", "conditions": "ATCC 13047, 18 h", "method_in_brief": "as §1"}, "[7]": {"test_system": "Staphylococcus epidermidis", "assay": "Antibacterial activity against Staphylococcus epidermidis ATCC 14990 after 18 hrs", "type": "functional", "conditions": "ATCC 14990, 18 h", "method_in_brief": "as §1"}, "Staphylococcus aureus [8]": {"test_system": "Staphylococcus aureus", "assay": "Antibacterial activity against Staphylococcus aureus ATCC 6538P after 18 hrs", "type": "functional", "method_in_brief": "as §1"}, "Escherichia coli [9]": {"test_system": "Escherichia coli", "assay": "Antibacterial activity against Escherichia coli ATCC 35218 after 18 hrs", "type": "functional", "conditions": "ATCC 35218, 18 h", "method_in_brief": "as §1"}, "Streptococcus pneumoniae": {"test_system": "Streptococcus pneumoniae", "assay": "Antibacterial activity against Streptococcus pneumoniae ATCC 49619 after 18 hrs", "type": "functional", "conditions": "ATCC 49619, 18 h", "method_in_brief": "as §2"}, "Escherichia coli [10]": {"test_system": "Escherichia coli", "assay": "Antibacterial activity against Escherichia coli ATCC 8739 after 18 hrs", "type": "functional", "conditions": "ATCC 8739, 18 h", "method_in_brief": "as §1"}, "[11]": {"assay": "Antibacterial activity against Salmonella enterica subspecies enterica serotype Nottingham NCTC 7832 after 18 hrs", "type": "functional, Salmonella enterica subsp. enterica serovar Nottingham", "conditions": "NCTC 7832, 18 h", "method_in_brief": "as §1"}, "Bacillus cereus": {"test_system": "Bacillus cereus", "assay": "Antibacterial activity against Bacillus cereus ATCC 14579 after 18 hrs", "type": "functional", "conditions": "ATCC 14579, 18 h", "method_in_brief": "as §1"}, "Staphylococcus aureus [12]": {"test_system": "Staphylococcus aureus", "assay": "Antibacterial activity against Staphylococcus aureus ATCC 6538 after 18 hrs", "type": "functional", "conditions": "ATCC 6538, 18 h", "method_in_brief": "as §1"}, "[13]": {"test_system": "Staphylococcus haemolyticus", "assay": "Antibacterial activity against Staphylococcus haemolyticus OCC 2223 after 18 hrs", "type": "functional", "conditions": "OCC 2223, 18 h", "method_in_brief": "as §2"}, "[14]": {"assay": "Antibacterial activity against Salmonella enterica subspecies enterica serotype Poona NCTC 4840 after 18 hrs", "type": "functional, Salmonella enterica subsp. enterica serovar Poona", "conditions": "NCTC 4840, 18 h", "method_in_brief": "as §1"}, "Escherichia coli [15]": {"test_system": "Escherichia coli", "assay": "Antibacterial activity against Escherichia coli ATCC 25922 after 18 hrs", "type": "functional", "conditions": "ATCC 25922, 18 h", "method_in_brief": "as §1"}, "[16]": {"test_system": "Staphylococcus epidermidis", "assay": "Antibacterial activity against Staphylococcus epidermidis ATCC 12228 after 18 hrs", "type": "functional", "conditions": "ATCC 12228, 18 h", "method_in_brief": "as §1"}, "Proteus vulgaris": {"test_system": "Proteus vulgaris", "assay": "Antibacterial activity against Proteus vulgaris OCC 195 after 18 hrs", "type": "functional", "conditions": "OCC 195, 18 h", "method_in_brief": "as §1"}, "Escherichia coli [17]": {"test_system": "Escherichia coli", "assay": "Antibacterial activity against Escherichia coli ATCC 11775 after 18 hrs", "type": "functional", "method_in_brief": "as §1"}, "[18]": {"test_system": "Salmonella enterica subsp. enterica serovar Abony", "assay": "Antibacterial activity against Salmonella enterica subspecies enterica serotype Abony NCTC 6017 after 18 hrs", "type": "functional", "conditions": "NCTC 6017, 18 h", "method_in_brief": "as §1"}, "Klebsiella aerogenes": {"test_system": "Klebsiella aerogenes", "assay": "Antibacterial activity against Klebsiella aerogenes NCTC 8167 after 18 hrs", "type": "functional", "conditions": "NCTC 8167, 18 h", "method_in_brief": "as §1"}, "Streptococcus pyogenes": {"test_system": "Streptococcus pyogenes", "assay": "Antibacterial activity against Streptococcus pyogenes ATCC 19615 after 18 hrs", "type": "functional", "conditions": "ATCC 19615, 18 h", "method_in_brief": "as §2"}, "[19]": {"assay": "Antibacterial activity against Salmonella enterica subspecies enterica serotype Dublin OCC 627 after 18 hrs", "type": "functional, Salmonella enterica subsp. enterica serovar Dublin", "conditions": "OCC 627, 18 h", "method_in_brief": "as §1"}, "Cronobacter sakazakii": {"test_system": "Cronobacter sakazakii", "assay": "Antibacterial activity against Cronobacter sakazakii 29544 after 18 hrs", "type": "functional", "conditions": "Cronobacter sakazakii, 29544, 18 h", "method_in_brief": "as §1"}, "Bacillus subtilis": {"test_system": "Bacillus subtilis", "assay": "Antibacterial activity against Bacillus subtilis NCTC 10073 after 18 hrs", "type": "functional", "conditions": "NCTC 10073, 18 h", "method_in_brief": "as §1"}}, "data": [{"smiles": "Oc1cc(Cl)ccc1Oc1ccc(Cl)cc1Cl", "note": "[TRICLOSAN]", "values": [{"measurement": "MIC", "setting": "Klebsiella pneumoniae [1]", "value": 0.1, "unit": "µg/mL"}, {"measurement": "MIC", "setting": "[2]", "value": "0.5 to 1", "unit": "µg/mL"}, {"measurement": "MIC", "setting": "Staphylococcus aureus [3]", "value": 0.01, "unit": "µg/mL"}, {"measurement": "MIC", "setting": "Salmonella enteritidis", "value": "0.5 to 1", "unit": "µg/mL"}, {"measurement": "MIC", "setting": "Enterococcus faecium", "value": 4, "unit": "µg/mL"}, {"measurement": "MIC", "setting": "Klebsiella pneumoniae [4]", "value": 0.1, "unit": "µg/mL"}, {"measurement": "MIC", "setting": "[5]", "value": 0.01, "unit": "µg/mL"}, {"measurement": "MIC", "setting": "[6]", "value": 0.5, "unit": "µg/mL"}, {"measurement": "MIC", "setting": "[7]", "value": 0.01, "unit": "µg/mL"}, {"measurement": "MIC", "setting": "Staphylococcus aureus [8]", "value": 0.01, "unit": "µg/mL"}, {"measurement": "MIC", "setting": "Escherichia coli [9]", "value": "0.1 to 0.5", "unit": "µg/mL"}, {"measurement": "MIC", "setting": "Streptococcus pneumoniae", "value": 1, "unit": "µg/mL"}, {"measurement": "MIC", "setting": "Escherichia coli [10]", "value": "0.1 to 0.5", "unit": "µg/mL"}, {"measurement": "MIC", "setting": "[11]", "value": "0.5 to 1", "unit": "µg/mL"}, {"measurement": "MIC", "setting": "Bacillus cereus", "value": 2, "unit": "µg/mL"}, {"measurement": "MIC", "setting": "Staphylococcus aureus [12]", "value": 0.01, "unit": "µg/mL"}, {"measurement": "MIC", "setting": "[13]", "value": 0.01, "unit": "µg/mL"}, {"measurement": "MIC", "setting": "[14]", "value": "0.5 to 1", "unit": "µg/mL"}, {"measurement": "MIC", "setting": "Escherichia coli [15]", "value": "0.1 to 0.5", "unit": "µg/mL"}, {"measurement": "MIC", "setting": "[16]", "value": 0.01, "unit": "µg/mL"}, {"measurement": "MIC", "setting": "Proteus vulgaris", "value": 0.5, "unit": "µg/mL"}, {"measurement": "MIC", "setting": "Escherichia coli [17]", "value": "0.1 to 0.5", "unit": "µg/mL"}, {"measurement": "MIC", "setting": "[18]", "value": "0.5 to 1", "unit": "µg/mL"}, {"measurement": "MIC", "setting": "Klebsiella aerogenes", "value": 0.5, "unit": "µg/mL"}, {"measurement": "MIC", "setting": "Streptococcus pyogenes", "value": 1, "unit": "µg/mL"}, {"measurement": "MIC", "setting": "[19]", "value": "0.5 to 1", "unit": "µg/mL"}, {"measurement": "MIC", "setting": "Cronobacter sakazakii", "value": 0.5, "unit": "µg/mL"}, {"measurement": "MIC", "setting": "Bacillus subtilis", "value": 1, "unit": "µg/mL"}]}]}
